Data as given in ChEMBL document CHEMBL1140082, “Design, synthesis, and biological evaluation of potent c-Met inhibitors” (J Med Chem, 2008).

Columns and labels:
[1] = target: Hepatocyte growth factor receptor (Homo sapiens, UniProt P08581); test: Inhibition of cMet by HTRF assay
[2] = target: Hepatocyte growth factor receptor c-Met (Mus musculus) (UniProt P16056); test: Inhibition of human recombinant HGF-mediated cMet phosphorylation in mouse CT26 cells
[3] = target: Vascular endothelial growth factor receptor 2 (Homo sapiens, UniProt P35968); test: Inhibition of phosphorylated KDR by HTRF assay
Procedure, shortened: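 HTRF assay against KDR kinase with 10-point serial dilution. ATP at two-thirds of the experimentally determined Km (Eadie-Hofstee and Lineweaver-Burke). Ki derived from the IC50.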

[4] = Inhibition of IGFR
[5] = Selectivity of cMet over LCK
[6] = Selectivity of cMet over Flt1
[7] = target: Serine/threonine-protein kinase pim-1 (Homo sapiens, UniProt P11309); test: Inhibition of PIM1 kinase
[8] = Selectivity of cMet over Flt2
[9] = Clearance in iv dosed rat; type: ADME, organism-based; details: in vivo
[10] = Bioavailability in iv dosed rat; type: ADME, organism-based; details: in vivo
[11] = Selectivity of cMet over PKBalpha
[12] = target: RAC-alpha serine/threonine-protein kinase (Homo sapiens, UniProt P31749); test: Inhibition of PKBalpha
[13] = Selectivity of cMet over cFMS kinase
[14] = Selectivity of cMet over PIM2
[15] = Selectivity of cMet over ZAP70
[16] = Selectivity of cMet over CDK5
[17] = target: T1, Tyrosine-protein kinase JAK3 (Homo sapiens, UniProt P52333); test: Inhibition of JAK3
T1 sequence (P52333 whole entry): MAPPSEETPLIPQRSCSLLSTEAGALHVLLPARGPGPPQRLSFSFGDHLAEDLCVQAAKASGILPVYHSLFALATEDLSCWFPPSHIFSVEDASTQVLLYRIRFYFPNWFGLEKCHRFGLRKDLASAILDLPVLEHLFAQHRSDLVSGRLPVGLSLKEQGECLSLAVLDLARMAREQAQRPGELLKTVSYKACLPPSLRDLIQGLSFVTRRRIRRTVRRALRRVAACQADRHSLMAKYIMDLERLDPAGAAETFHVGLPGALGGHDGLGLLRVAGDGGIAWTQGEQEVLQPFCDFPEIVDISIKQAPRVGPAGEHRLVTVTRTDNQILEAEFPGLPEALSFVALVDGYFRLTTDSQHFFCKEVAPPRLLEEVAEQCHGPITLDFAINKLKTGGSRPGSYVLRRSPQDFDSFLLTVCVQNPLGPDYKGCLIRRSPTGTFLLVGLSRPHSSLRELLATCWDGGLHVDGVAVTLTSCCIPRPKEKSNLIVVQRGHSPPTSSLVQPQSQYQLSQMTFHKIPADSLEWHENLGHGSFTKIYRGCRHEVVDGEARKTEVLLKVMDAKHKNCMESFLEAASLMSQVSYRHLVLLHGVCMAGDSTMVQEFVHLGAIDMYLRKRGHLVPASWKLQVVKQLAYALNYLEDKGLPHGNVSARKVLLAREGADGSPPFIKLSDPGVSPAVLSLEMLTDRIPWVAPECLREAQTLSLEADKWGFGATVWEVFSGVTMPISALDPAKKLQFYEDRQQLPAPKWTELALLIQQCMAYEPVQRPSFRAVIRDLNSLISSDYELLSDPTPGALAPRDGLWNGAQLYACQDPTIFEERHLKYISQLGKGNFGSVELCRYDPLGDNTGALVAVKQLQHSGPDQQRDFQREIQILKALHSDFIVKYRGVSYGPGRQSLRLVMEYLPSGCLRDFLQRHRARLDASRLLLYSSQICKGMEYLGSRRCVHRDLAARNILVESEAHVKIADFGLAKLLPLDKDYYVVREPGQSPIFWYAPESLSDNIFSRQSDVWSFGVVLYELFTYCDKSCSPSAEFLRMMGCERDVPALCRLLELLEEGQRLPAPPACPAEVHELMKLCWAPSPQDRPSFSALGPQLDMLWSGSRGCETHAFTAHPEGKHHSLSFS

[18] = target: Ribosomal protein S6 kinase alpha-5 (Homo sapiens, UniProt O75582); test: Inhibition of MSK1
[19] = Inhibition of FGFRK
[20] = target: Tyrosine-protein kinase BTK (Homo sapiens, UniProt Q06187); test: Inhibition of BTK
[21] = Selectivity of cMet over JAK2
[22] = Selectivity of cMet over FGFRK
[23] = tested on: Mus musculus; test: Inhibition of human recombinant HGF-induced cMet phosphorylation in po or ip dosed BALB/c mouse liver after 2 hrs
[24] = Volume of distribution in iv dosed rat; type: ADME, organism-based; details: in vivo
[25] = Selectivity of cMet over Aurora2
[26] = target: Macrophage-stimulating protein receptor (Homo sapiens, UniProt Q04912); test: Inhibition of phosphorylated RON
[27] = Selectivity of cMet over P38
[28] = Selectivity of cMet over Tie2 kinase
[29] = Selectivity of cMet over JAK3
[30] = target: Ribosomal protein S6 kinase beta-1 (Homo sapiens, UniProt P23443); test: Inhibition of P70S6
[31] = Selectivity of cMet over FGFRK2
[32] = Selectivity of cMet over JNK2
[33] = Inhibition of P38 kinase
[34] = Selectivity of cMet over P70S6
[35] = target: Cyclin-dependent kinase 5 (Homo sapiens, UniProt Q00535); test: Inhibition of CDK5
[36] = Selectivity of cMet over MSK1
[37] = target: Mitogen-activated protein kinase 3 (Homo sapiens, UniProt P27361); test: Inhibition of ERK1
[38] = target: Angiopoietin-1 receptor (Homo sapiens, UniProt Q02763); test: Inhibition of Tie2 kinase
[39] = Half life in iv dosed rat; type: ADME, organism-based; details: in vivo
[40] = Selectivity of cMet over ERK1
[41] = target: cAMP-dependent protein kinase catalytic subunit alpha (Homo sapiens, UniProt P17612); test: Inhibition of PKAalpha
[42] = Selectivity of cMet over PKAalpha
[43] = target: Mitogen-activated protein kinase 9 (Homo sapiens, UniProt P45984); test: Inhibition of JNK2
[44] = Selectivity of cMet over PIM1
[45] = Selectivity of cMet over BTK
[46] = Selectivity of cMet over EGFR
[47] = target: Tyrosine-protein kinase Lck (Homo sapiens, UniProt P06239); test: Inhibition of LCK
[48] = target: Serine/threonine-protein kinase pim-2 (Homo sapiens, UniProt Q9P1W9); test: Inhibition of PIM2 kinase
[49] = target: T2, Aurora kinase A (Homo sapiens, UniProt O14965); test: Inhibition of Aurora2
T2 sequence (O14965 whole entry): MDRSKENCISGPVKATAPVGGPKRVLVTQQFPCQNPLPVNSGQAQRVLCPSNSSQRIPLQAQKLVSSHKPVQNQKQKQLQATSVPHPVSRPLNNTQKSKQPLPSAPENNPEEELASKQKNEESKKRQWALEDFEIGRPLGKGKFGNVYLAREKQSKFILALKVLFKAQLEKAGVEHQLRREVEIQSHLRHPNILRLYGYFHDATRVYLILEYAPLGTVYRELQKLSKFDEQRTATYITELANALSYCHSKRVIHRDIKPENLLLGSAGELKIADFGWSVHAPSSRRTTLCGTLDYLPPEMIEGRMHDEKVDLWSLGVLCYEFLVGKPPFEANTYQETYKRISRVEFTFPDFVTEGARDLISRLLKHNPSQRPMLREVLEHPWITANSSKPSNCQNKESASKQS

[50] = target: Tyrosine-protein kinase JAK2 (Homo sapiens, UniProt O60674); test: Inhibition of JAK2
[51] = target: Tyrosine-protein kinase ZAP-70 (Homo sapiens, UniProt P43403); test: Inhibition of ZAP70
[52] = target: Macrophage colony-stimulating factor 1 receptor (Homo sapiens, UniProt P07333); test: Inhibition of cFMS kinase
[53] = target: Vascular endothelial growth factor receptor 1 (Homo sapiens, UniProt P17948); test: Inhibition of Flt1 kinase
[54] = target: Vascular endothelial growth factor receptor 3 (Homo sapiens, UniProt P35916); test: Inhibition of Flt4 kinase
[55] = target: Fibroblast growth factor receptor 2 (Homo sapiens, UniProt P21802); test: Inhibition of FGFRK2

With COc1cc2c(Oc3ccc(-c4cnc(Cc5ccccc5)n(C)c4=O)cc3F)ccnc2cc1OCCCN1CCN(C)CC1 the Ki [1] was 9.2 nM.
COc1cc2c(Oc3ccc(-c4cnc(Cc5ccc(F)cc5)n(C)c4=O)cc3F)ccnc2cc1OCCCN1CCOCC1 gave an IC50 [2] of 196 nM, a Ki [3] of over 3000 nM and a Ki [4] of 860 nM. It also gave a Ki [1] of 17 nM.
COc1cc2c(Oc3ccc(-c4cnc(Nc5ccc(F)cc5)n(C)c4=O)nc3)ccnc2cc1OCCCN1CCOCC1 showed a Selectivity ratio [5] of under 10, a Selectivity ratio [6] of over 100 and an IC50 [7] of 7.8 µM. It also gave a Selectivity ratio [8] of over 100, a clearance [9] of 9.33 mL/min/kg and a bioavailability [10] of 48%. For the same molecule, the Selectivity ratio [11] was over 100, the IC50 [12] was over 100 µM and the Selectivity ratio [13] was under 10. It also gave a Selectivity ratio [14] of over 100, a Selectivity ratio [15] of over 100 and a Selectivity ratio [16] of over 100. For the same molecule, the IC50 [17] was over 25 µM, the IC50 [18] was 52 µM and the IC50 [19] was 1300 nM. For the same molecule, the IC50 [20] was 126 nM, the Selectivity ratio [21] was over 100 and the Selectivity ratio [22] was over 100. For the same molecule, the ED90 [23] was 30 mg/kg, the IC50 [2] was 59 nM and the Vd [24] was 3.4 L/kg. For the same molecule, the Selectivity ratio [25] was over 100, the Ki [26] was 1.3 nM and the Selectivity ratio [27] was over 100. For the same molecule, the Selectivity ratio [28] was over 100, the Selectivity ratio [29] was over 100 and the IC50 [30] was 65 µM. It also gave a Selectivity ratio [31] of over 100, a Selectivity ratio [32] of over 100 and a Ki [3] of 83 nM. The IC50 [33] was over 100 µM, the Selectivity ratio [34] was over 100 and the IC50 [35] was over 100 µM. It also gave a Ki [4] of 51 nM, a Selectivity ratio [36] of over 100 and an IC50 [37] of over 100 µM. For the same molecule, the IC50 [38] was 221 nM, the half-life [39] was 144 min and the Selectivity ratio [40] was over 100. For the same molecule, the IC50 [41] was over 25 µM, the Selectivity ratio [42] was over 100 and the IC50 [43] was 4.7 µM. The Selectivity ratio [44] was over 100, the Selectivity ratio [45] was under 10 and the Selectivity ratio [46] was over 100. The IC50 [47] was 33 nM, the IC50 [48] was over 25 µM and the IC50 [49] was 426 nM. It also gave a Ki [1] of 3.4 nM.
For COc1cc2c(Oc3ccc(-c4cnc(Cc5ccccc5)n(C)c4=O)cc3F)ccnc2cc1OCCCN1CCOCC1, the IC50 [50] was over 25 µM, the IC50 [7] was over 30 µM and the IC50 [51] was over 5.4 µM. The clearance [9] was 9.33 mL/min/kg, the bioavailability [10] was 100% and the IC50 [12] was over 100 µM. It also gave an IC50 [52] of 37 nM, an IC50 [17] of over 8.3 µM and an IC50 [18] of over 100 µM. The IC50 [19] was over 1000 nM, the IC50 [20] was 19 nM and the ED90 [23] was 100 mg/kg. It also gave a Vd [24] of 3.4 L/kg, a Ki [26] of 195 nM and an IC50 [30] of 10 µM. It also gave a Ki [3] of 422 nM, an IC50 [33] of over 25 µM and an IC50 [35] of over 100 µM. For the same molecule, the Ki [4] was 1450 nM, the IC50 [37] was over 100 µM and the IC50 [53] was over 1000 nM. For the same molecule, the IC50 [38] was 285 nM, the half-life [39] was 144 min and the IC50 [41] was over 100 µM. It also gave an IC50 [43] of over 100 µM, an IC50 [54] of 120 nM and an IC50 [47] of 8 nM. The IC50 [48] was over 25 µM, the IC50 [55] was over 1000 nM and the IC50 [49] was 116 nM. The Ki [1] was 8.9 nM.
COc1cc2nccc(Oc3ccc(-c4cnc(Cc5ccccc5)n(C)c4=O)cc3F)c2cc1OC showed a Ki [3] of over 1300 nM and a Ki [4] of 1030 nM.
With CCN1CCN(CCCOc2cc3nccc(Oc4ccc(-c5cnc(Cc6ccccc6)n(C)c5=O)cc4F)c3cc2OC)CC1 the Ki [1] was 21 nM.
In the case of COc1cc2nccc(Oc3ccc(-c4ccc(Cc5ccccc5)nn4)cc3F)c2cc1OC, the Ki [3] is reported as 56 nM and the Ki [1] is reported as 201 nM.
